pIC50: −log10 of the molar value. The source made the active and inactive calls. The rule behind the calls is not given here.
Columns and labels:
[1] = test system: NFS-60; test: Induction of apoptosis in mouse NFS60 cells assessed as induction of cell shape loss by phase contrast inverted fluorescence microscopy; assay type: functional, cell-based
[2] = test system: HepG2; test: Induction of apoptosis in human HepG2 cells assessed as necrotic cells level at IC50 incubated for 72 hrs by annexin V/propidium iodide staining based flow cytometry (reference value: 0.87%); assay type: functional
[3] = test system: NFS-60; test: Induction of apoptosis in mouse NFS60 cells assessed as late apoptotic cells level at IC50 incubated for 72 hrs by annexin V/propidium iodide staining based flow cytometry (reference value: 0.01%); assay type: functional
[4] = test system: HepG2; test: Induction of apoptosis in human HepG2 cells assessed as late apoptotic cells level at IC50 incubated for 72 hrs by annexin V/propidium iodide staining based flow cytometry (reference value: 0.1%); assay type: functional
[5] = test system: HepG2; test: Induction of apoptosis in human HepG2 cells assessed as induction of cell shape loss by phase contrast inverted fluorescence microscopy; assay type: functional, cell-based
[6] = test system: MCF7; test: Induction of apoptosis in human MCF7 cells assessed as early apoptotic cells at IC50 incubated for 72 hrs by annexin V/propidium iodide staining based flow cytometry (reference value: 0.47 +/- 0.01%); assay type: functional
[7] = Selectivity index, ratio of IC50 for human WI38 cells to IC50 for mouse NFS60 cells
Outline: (§1)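 SI calculated as IC50 on normal Wi-38 fibroblasts divided by IC50 on the cancer cell line. Both came from 72 h MTT assays.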

[8] = test system: NFS-60; test: Induction of apoptosis in mouse NFS60 cells assessed as early apoptotic cells level at IC50 incubated for 72 hrs by annexin V/propidium iodide staining based flow cytometry (reference value: 0.46%); assay type: functional
[9] = test system: NFS-60; test: Induction of apoptosis in mouse NFS60 cells assessed as caspase 3/7 activity using DEVD aminoluciferin as substrate at IC50 after 24 hrs […] relative to control; assay type: functional
Outline: (§2)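 Caspase 3/7 activation measured with Caspase-Glo 3/7 kit using a luminogenic caspase-cleavable substrate. […] Reported as percent activation, mean ± SEM.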

[10] = test system: HepG2; test: Induction of caspase-independent apoptosis in human HepG2 cells assessed as AIF1 release level using tetramethylbenzidine as substrate incubated for 1 hr by ELISA (reference value: 1.18 +/- 0.06 ng/ml); assay type: functional
Outline: (§3)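 Extracts of untreated and treated cells added to anti-AIF1-coated wells. Incubated 1 h with HRP-conjugated antibody, washed, then TMB substrate added. Reaction stopped after 10 min and read at 450 nm. AIF1 reported in ng/mL, mean ± SEM.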

[11] = test system: HepG2; test: Cytotoxicity against human HepG2 cells assessed as cell growth inhibition incubated for 72 hrs by MTT assay; assay type: functional, cell-based; conditions: HepG2, 72 h
Outline: (§4)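 Cells grown in RPMI-1640 with 10% FBS and seeded at 5×10^3 per well. After 24 h, serial concentrations given for 72 h at 37°C, 5% CO2. Then 5 mg/mL MTT stock added for 3 h, formazan dissolved in DMSO, A570 read. IC50 calculated from the curves.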

[12] = Selectivity index, ratio of IC50 for human WI38 cells to IC50 for human HepG2 cells; assay type: toxicity; conditions: WI38 cells versus HepG2 cells, read-out: Ratio IC50; outline: as §1
[13] = test system: NFS-60; test: Induction of caspase-independent apoptosis in mouse NFS60 cells assessed as AIF1 release level using tetramethylbenzidine as substrate incubated for 1 hr by ELISA (reference value: 2.37 +/- 0.035 ng/ml); assay type: functional; outline: as §3
[14] = test system: HepG2; test: Induction of apoptosis in human HepG2 cells assessed as early apoptotic cells level at IC50 incubated for 72 hrs by annexin V/propidium iodide staining based flow cytometry (reference value: 0.05%); assay type: functional
[15] = test system: MCF7; test: Cytotoxicity against human MCF7 cells assessed as cell growth inhibition incubated for 72 hrs by MTT assay; assay type: functional, cell-based; conditions: MCF7, 72 h; outline: as §4
[16] = test system: HepG2; test: Induction of apoptosis in human HepG2 cells assessed as caspase 3/7 activity using DEVD aminoluciferin as substrate at IC50 after 24 hrs by fluorescence assay relative to control; assay type: functional; outline: as §2
[17] = test system: MCF7; test: Induction of apoptosis in human MCF7 cells assessed as total apoptotic cells at IC50 incubated for 72 hrs by annexin V/propidium iodide staining based flow cytometry (reference value: 0.48 +/- 0.01%); assay type: functional
[18] = test system: MCF7; test: Induction of caspase-independent apoptosis in human MCF7 cells assessed as AIF1 release level using tetramethylbenzidine as substrate incubated for 1 hr by ELISA (reference value: 2.28 +/- 0.06 ng/ml); assay type: functional; outline: as §3
[19] = test system: NFS-60; test: Induction of apoptosis in mouse NFS60 cells assessed as induction of cell shrinkage by phase contrast inverted fluorescence microscopy; assay type: functional, cell-based
[20] = test system: NFS-60; test: Cytotoxicity against mouse NFS60 cells assessed as cell growth inhibition incubated for 72 hrs by MTT assay; assay type: functional, cell-based; conditions: NFS-60, 72 h; outline: as §4
[21] = test system: HepG2; test: Induction of apoptosis in human HepG2 cells assessed as early apoptotic cells at IC50 incubated for 72 hrs by annexin V/propidium iodide staining based flow cytometry (reference value: 0.78 +/- 0.09%); assay type: functional
[22] = test system: NFS-60; test: Induction of apoptosis in mouse NFS60 cells assessed as necrotic cells level at IC50 incubated for 72 hrs by annexin V/propidium iodide staining based flow cytometry (reference value: 0.01%); assay type: functional
[23] = test system: WI-38; test: Cytotoxicity against human WI38 cells assessed as cell growth inhibition incubated for 72 hrs by MTT assay; assay type: cell-based; conditions: for pIC50: Homo sapiens, WI-38, 72 h; for EC100: human, wi-38, 72 h
Outline: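 Wi-38 fibroblasts grown in DMEM with 10% FBS and seeded at 5×10^3 per well. Attachment 24 h, then serial concentrations for 72 h at 37°C, 5% CO2. MTT stock (5 mg/mL) added for 3 h at 37°C, DMSO solubilization, absorbance at 570 nm. IC50 estimated.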

[24] = Selectivity index, ratio of IC50 for human WI38 cells to IC50 for human MCF7 cells; assay type: toxicity; conditions: WI38 cells versus MCF7 cells, read-out: Ratio IC50; outline: as §1
[25] = test system: MCF7; test: Induction of apoptosis in human MCF7 cells assessed as late apoptotic cells at IC50 incubated for 72 hrs by annexin V/propidium iodide staining based flow cytometry (reference value: 0.01 +/- 0.001%); assay type: functional
[26] = test system: MCF7; test: Potency index, ratio of doxorubicin IC50 to test compound IC50 against human MCF7 cells; assay type: functional
[27] = test system: MCF7; test: Induction of apoptosis in human MCF7 cells assessed as caspase 3/7 activity using DEVD aminoluciferin as substrate at IC50 after 24 hrs […] relative to control; assay type: functional; outline: as §2
[28] = test system: MCF7; test: Induction of apoptosis in human MCF7 cells assessed as induction of cell shrinkage by phase contrast inverted fluorescence microscopy; assay type: functional, cell-based
[29] = test system: MCF7; test: Induction of apoptosis in human MCF7 cells assessed as viable cells level at IC50 incubated for 72 hrs by annexin V/propidium iodide staining based flow cytometry (reference value: 99.5%); assay type: functional
[30] = test system: NFS-60; test: Induction of apoptosis in mouse NFS60 cells assessed as late apoptotic cells at IC50 incubated for 72 hrs by annexin V/propidium iodide staining based flow cytometry (reference value: 0.015 +/- 0.01%)
[31] = test system: HepG2; test: Induction of apoptosis in human HepG2 cells assessed as total apoptotic cells at IC50 incubated for 72 hrs by annexin V/propidium iodide staining based flow cytometry (reference value: 0.169 +/- 0.02%); assay type: functional

| Compound | Activity [1] | Activity [2] [%] | Activity [3] [%] | Activity [4] [%] | Activity [5] | Activity [6] [%] | Ratio IC50 [7] | Activity [8] [%] | Activity [9] [%] | Activity [10] [ng/mL] | pIC50 [11] | selectivity ratio [12] | Activity [13] [ng/mL] | Activity [14] [%] | pIC50 [15] | Activity [16] [%] | Activity [17] [%] | Activity [18] [ng/mL] | Activity [19] | pIC50 [20] | other results |
| --- | --- | --- | --- | --- | --- | --- | --- | --- | --- | --- | --- | --- | --- | --- | --- | --- | --- | --- | --- | --- | --- |
| O=C(Cc1ccccc1)OC1(C(=O)Nc2ccc([N+](=O)[O-])cc2)CCCCC1 | Active | 7.13 | 18.21 | 26.59 | Active | 11.885 | 5.419 | 5.65 | 45.41 | 1.23 | 7.85 | 3.09 | 2.41 | 2.74 | 8.11 | 47.64 | 33.98 | 2.33 | Active | 8.09 | Activity [21]: 6.0649%; Activity [22]: 14.8%; pIC50 [23]: 7.36; EC100 [23]: 0.032 µM; selectivity ratio [24]: 5.7; Activity [25]: 22.09%; Ratio IC50 [26]: 2 - 4; Activity [27]: 43.04%; Activity [28]: Active; Activity [29]: 59.23%; Activity [30]: 20.09%; Activity [31]: 33.485% |
| O=C(OC1(C(=O)Nc2ccc([N+](=O)[O-])cc2)CCCCC1)C(O)c1ccccc1 (stereo unspecified) | Active | 7.11 | 22.89 | 41.88 | Active | 22.345 | 10.82 | 2.12 | 52.835 | 1.305 | 8.11 | 11 | 2.47 | 3.14 | 8.30 | 53.64 | 53.129 | 2.36 | Active | 8.11 | Activity [21]: 6.055%; Activity [22]: 21.74%; pIC50 [23]: 7.07; EC100 [23]: 0.0507 µM; selectivity ratio [24]: 16.8; Activity [25]: 30.785%; Ratio IC50 [26]: 2 - 4; Activity [27]: 55.04%; Activity [28]: Active; Activity [29]: 43.92%; Activity [30]: 23.645%; Activity [31]: 48.905% |
| O=C(OC1(C(=O)Nc2ccc([N+](=O)[O-])cc2)CCCCC1)c1ccc([N+](=O)[O-])cc1 | Active | 19.9 | 17.56 | 20.78 | Active | 24.065 | 98.831 | 2.41 | 49.59 | 1.28 | 7.85 | 54 | 2.44 | 1.95 | 8.06 | 50.68 | 44.505 | 2.34 | Active | 8.11 | Activity [21]: 18.43%; Activity [22]: 24.58%; pIC50 [23]: 6.12; EC100 [23]: 0.149 µM; selectivity ratio [24]: 87.5; Activity [25]: 20.439%; Ratio IC50 [26]: 2 - 4; Activity [27]: 50.94%; Activity [28]: Active; Activity [29]: 54.7%; Activity [30]: 18.965%; Activity [31]: 41.815% |

— ChEMBL document CHEMBL4390662, “Design, synthesis and biological evaluation of novel α-acyloxy carboxamides via Passerini reaction as caspase 3/7 activators” (Eur J Med Chem, 2019)
